Our source for the IC50 values is ChEMBL document CHEMBL1799999, “N-benzoylated phenoxazines and phenothiazines: synthesis, antiproliferative activity, and inhibition of tubulin polymerization” (J Med Chem, 2011).

The subject of one assay is K562. Kind of assay: Antiproliferative activity against human K562 cells after 48 hrs by hemocytometric analysis. It is filed as functional, cell-based. Conditions: K562, 48 h. The procedure, abridged: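 K562 cells in RPMI 1640 with 10% FBS at 37 °C/5% CO2, plated at 2 × 10^5 cells/mL. Compounds in DMSO/methanol 1:1, final vehicle 0.5%. Cells counted in a Neubauer hemocytometer after 48 h and expressed as % of untreated control. Triplicate wells, three experiments; IC50 by nonlinear regression.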

In another assay the target is Tubulin (Sus scrofa, UniProt P02554+P02550). Put plainly: Inhibition of pig tubulin polymerization determined after 45 mins at 37 degC by turbidimetric analysis. It is filed as protein assay. In outline: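 Microtubule protein (80–90% tubulin with MAPs) from porcine brain, isolated by two cold/warm cycles. Buffer: 20 mM PIPES pH 6.8, 80 mM NaCl, 0.5 mM MgCl2, 1 mM EGTA, 1 mM DTT. Protein at 1.2 mg/mL (about 10 μM tubulin) with 0.6 mM GTP, 1% DMSO, 37 °C.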

pIC50: −log10 of the molar value.

With `O=C(c1ccccc1)N1c2ccccc2[S+]([O-])c2ccccc21`, the pIC50 (commonly the IC50 on a negative log10 scale, so that one unit is a factor of ten) with K562 is less than 4.52.

`c1ccc2c(c1)Nc1ccccc1S2` [PHENOTHIAZINE] had a pIC50 in the assay with K562 of less than 4.00.

`Clc1ccc2c(c1)Nc1ccccc1O2` gave a pIC50 in the assay with K562 of less than 4.52. Further, on Tubulin, the concentration for half-maximal inhibition (IC50) (as a rule, the point on the concentration scale where inhibition reaches its midpoint) was more than 10 µM.

In turn, `O=C(c1ccccc1)N1c2ccccc2S(=O)(=O)c2ccccc21` gave a pIC50 in the assay on K562 of less than 4.52.

`COc1ccc(C(=O)CN2c3ccccc3Oc3ccc(Cl)cc32)cc1` gave a pIC50 with K562 of less than 4.70.

For the compound `COc1ccc(C(=O)N2c3ccccc3[S+]([O-])c3ccc(Cl)cc32)cc1` (configuration not stated), the pIC50 with K562 was 5.85. This compound gave an IC50 against Tubulin of 2.79 µM.

On to `N#Cc1ccc2c(c1)Oc1ccccc1N2`, for which the pIC50 with K562 is less than 5.00. In addition, the IC50 on Tubulin was more than 10 µM.

`O=C(c1ccc(Br)cc1)N1c2ccccc2Oc2ccc(Cl)cc21` gave a pIC50 with K562 of less than 4.60.

For the compound `N#Cc1ccc2c(c1)Oc1ccccc1N2C(=O)c1ccccc1`, in the assay with K562, the pIC50 is 6.64. The same compound showed an IC50 against Tubulin of 1.2 µM.

For the compound `COc1ccc(C(=O)N2c3ccccc3S(=O)(=O)c3ccc(OC)cc32)cc1`, the pIC50 in the assay on K562 is 5.80. Also, the IC50 against Tubulin came out at 4.69 µM.

In the case of `COc1cc(C(=O)N2c3ccccc3[S+]([O-])c3ccccc32)cc(OC)c1OC`, the pIC50 with K562 was 5.10. In addition, on Tubulin, the IC50 was more than 10 µM.

As to `COc1cc(C(=O)N2c3ccccc3Oc3ccc(Cl)cc32)cc(OC)c1O`, the negative-log IC50 (pIC50) in the assay with K562 is 5.33. The compound further gave an IC50 at Tubulin of 0.68 µM.

In turn, `COc1ccc(C(=O)N2c3ccccc3Sc3ccccc32)cc1` had a pIC50 in the assay with K562 of 6.48. In addition, the IC50 against Tubulin is 2.23 µM.

With `COc1ccc(C(=O)N2c3ccccc3Oc3ccc(C#N)cc32)cc1`, the pIC50 with K562 is 6.80. The IC50 at Tubulin worked out at 2.7 µM.

In the assay on K562, `COc1cc(C(=O)N2c3ccccc3S(=O)(=O)c3ccccc32)cc(OC)c1OC` gave a pIC50 of 5.59. Also, the IC50 at Tubulin was determined as 2.46 µM.

Compound `COc1ccc(C(=O)N2c3ccccc3Oc3cccc(C#N)c32)cc1` showed a pIC50 in the assay on K562 of 6.92. Also, at Tubulin, the IC50 was found to be 0.96 µM.

As for `COc1ccc(C(=O)N2c3ccccc3[S+]([O-])c3ccccc32)cc1O`, the pIC50 in the assay on K562 was 6.52. The same compound came in with an IC50 against Tubulin of 8.4 µM.

With `COc1ccc(C(=O)N2c3ccccc3[S+]([O-])c3ccc(OC)cc32)cc1` (configuration not stated), the pIC50 in the assay on K562 was 5.78. Also, on Tubulin, the IC50 was determined as 23.31 µM.

Take `COc1cc(C(=O)N2c3ccccc3S(=O)(=O)c3ccc(Cl)cc32)cc(OC)c1OC`: the pIC50 with K562 is 5.38. Moreover, the IC50 against Tubulin is more than 10 µM.

For the compound `N#Cc1ccc2c(c1)Oc1ccccc1N2C(=O)c1ccc(Cl)cc1`, the pIC50 in the assay with K562 is 6.31. The same compound returned an IC50 against Tubulin of 2.39 µM.

`COc1ccc(C(=O)N2c3ccccc3[S+]([O-])c3ccccc32)cc1`: the pIC50 in the assay with K562 is 6.38. Besides, the IC50 on Tubulin stood at 9.39 µM.

For `O=C(c1ccc(Cl)cc1)N1c2ccccc2Oc2ccc(Cl)cc21`, the pIC50 with K562 is 4.70. The IC50 against Tubulin was determined as 2.42 µM.

The compound `O=C(c1ccccc1)N1c2ccccc2[S+]([O-])c2ccc(Cl)cc21` (configuration not stated) gave a pIC50 in the assay with K562 of less than 4.52.

In the case of `CC(=O)N1c2ccccc2Oc2ccc(Cl)cc21`, the pIC50 in the assay with K562 was less than 4.52.

`COc1ccc(C(=O)N2c3ccccc3Sc3ccccc32)cc1OCc1ccccc1` gave a pIC50 in the assay with K562 of less than 4.52.

`COc1ccc(C(=O)N2c3ccccc3Sc3ccc(C(F)(F)F)cc32)cc1` had a pIC50 in the assay on K562 of 5.34. The same compound returned an IC50 on Tubulin of more than 10 µM.

In turn, `COc1cc(C(=O)N2c3ccccc3Sc3ccccc32)cc(OC)c1OC` had a pIC50 in the assay on K562 of 5.73. Also, the half-maximal inhibitory concentration (IC50) on Tubulin amounted to 4.96 µM.

On to `O=C(c1ccc([N+](=O)[O-])cc1)N1c2ccccc2Oc2ccc(Cl)cc21`, for which the pIC50 with K562 is less than 4.10. The compound also gave an IC50 against Tubulin of 5.03 µM.

Take `COc1cccc(C(=O)N2c3ccccc3Oc3ccc(Cl)cc32)c1`: in the assay with K562, the pIC50 is 5.86. Besides, at Tubulin, the IC50 is 0.65 µM.

As to `COc1ccc(C(=O)N2c3ccccc3Sc3ccc(Cl)cc32)cc1`, in the assay on K562, the pIC50 is 6.08. The IC50 at Tubulin stood at 0.87 µM.

`O=C(c1ccccc1)N1c2ccccc2Sc2ccccc21` had a pIC50 in the assay on K562 of less than 4.52.

`c1ccc2c(c1)Nc1ccccc1O2` [PHENOXAZINE]: in the assay on K562, the pIC50 was less than 4.52. The compound also had an IC50 against Tubulin of more than 10 µM.

As to `COc1cc(C(=O)N2c3ccccc3Sc3ccc(Cl)cc32)cc(OC)c1OC`, the pIC50 in the assay on K562 was 4.96. For the same compound, the IC50 on Tubulin is more than 10 µM.

`COc1ccc(C(=O)N2c3ccccc3Sc3ccccc32)cc1O`: in the assay on K562, the pIC50 is 6.68. In addition, the IC50 at Tubulin turned out to be 1.4 µM.

`O=C(c1ccc2c(c1)OCO2)N1c2ccccc2Oc2ccc(Cl)cc21` gave a pIC50 in the assay on K562 of 5.95. The compound further gave an IC50 at Tubulin of 1.13 µM.

Consider `O=C(c1ccccc1)N1c2ccccc2S(=O)(=O)c2ccc(Cl)cc21`, for which, in the assay with K562, the pIC50 was less than 4.52.

As for `COc1ccc(CC(=O)N2c3ccccc3Sc3ccc(Cl)cc32)cc1`, the pIC50 with K562 is 5.10.

In the assay on K562, `COc1ccc(CC(=O)N2c3ccccc3Oc3ccccc32)cc1` had a pIC50 of 5.32. The IC50 against Tubulin was more than 10 µM.

Consider `COc1ccc(C(=O)N2c3ccccc3S(=O)(=O)c3ccccc32)cc1`, for which the pIC50 in the assay on K562 was 6.55. Besides, the IC50 on Tubulin was 2.53 µM.

`CN(C)c1ccc(C(=O)N2c3ccccc3Oc3ccc(Cl)cc32)cc1` showed a pIC50 in the assay on K562 of 5.92. Also, at Tubulin, the IC50 was 0.88 µM.

In the assay on K562, `COc1ccc(C(=O)N2c3ccccc3S(=O)(=O)c3ccc(Cl)cc32)cc1` had a pIC50 of 6.10. On Tubulin, the IC50 was determined as 1.05 µM.

Consider `COc1ccc(C(=O)N2c3ccccc3Sc3ccc(OC)cc32)cc1`, for which the pIC50 in the assay on K562 is 6.01. The compound also returned an IC50 against Tubulin of 3.23 µM.

In turn, `COc1cc(C(=O)N2c3ccccc3[S+]([O-])c3ccc(Cl)cc32)cc(OC)c1OC` (configuration not stated) showed a pIC50 with K562 of 4.46. The compound also yielded an IC50 on Tubulin of more than 10 µM.

As to `O=C(c1ccc(C(F)(F)F)cc1)N1c2ccccc2Oc2ccc(Cl)cc21`, the pIC50 in the assay on K562 is less than 4.12.

In the assay on K562, `COc1cc(C(=O)N2c3ccccc3Oc3ccc(Cl)cc32)cc(OC)c1OC` showed a pIC50 of 4.62.

With `COc1ccc(CC(=O)N2c3ccccc3Oc3ccc(Cl)cc32)cc1`, the pIC50 in the assay on K562 is 6.26. This compound showed an IC50 against Tubulin of 1.1 µM.

In the assay on K562, `Clc1ccc2c(c1)Nc1ccccc1S2` showed a pIC50 of less than 4.00.

For the compound `COc1ccc(C(=O)N2c3ccccc3S(=O)(=O)c3ccccc32)cc1O`, the pIC50 in the assay on K562 is 6.74. Further, the IC50 on Tubulin was found to be 3 µM.

Turning to `O=C(c1ccccc1)N1c2ccccc2Sc2ccc(Cl)cc21`, in the assay on K562, the negative logarithm of the IC50 (pIC50) is less than 4.52.

Take `COc1ccc(C(=O)N2c3ccccc3Sc3ccc(SC)cc32)cc1`: the pIC50 in the assay on K562 was 5.44. The IC50 on Tubulin is 1.43 µM.

For the compound `COc1ccc(C(=O)N2c3cc(Cl)ccc3Oc3ccc(Cl)cc32)cc1`, in the assay on K562, the pIC50 is 6.31. This compound also returned an IC50 against Tubulin of 0.7 µM.
